Laboratory results: ChEMBL document CHEMBL3098105, “7,7'-Diazaindirubin--a small molecule inhibitor of casein kinase 2 in vitro and in cells” (Bioorg Med Chem, 2014)
Activity calls are given as the source filed them. No cut-off for these calls is given here.

Experiments:
MDA-MB-435 = assay: Antiproliferative activity against human MDA-MB-435 cells after 3 days by sulforhodamine B assay; format: functional; settings: MDA-MB-435, 72 h
Outline: (§1)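 Tested in the NCI 60 cell line panel. GI50 is the concentration giving 50% inhibition of cell growth, and values are the mean of two series of tests.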

HL-60 = assay: Antiproliferative activity against human HL60 cells after 3 days by sulforhodamine B assay; format: functional; settings: HL-60, 72 h; outline: as §1
[1] = target: T1, Muscle, skeletal receptor tyrosine-protein kinase (Homo sapiens) (UniProt O15146); assay: Inhibition of MUSK (unknown origin) assessed as residual activity at 1 uM relative to control
T1 sequence (whole entry): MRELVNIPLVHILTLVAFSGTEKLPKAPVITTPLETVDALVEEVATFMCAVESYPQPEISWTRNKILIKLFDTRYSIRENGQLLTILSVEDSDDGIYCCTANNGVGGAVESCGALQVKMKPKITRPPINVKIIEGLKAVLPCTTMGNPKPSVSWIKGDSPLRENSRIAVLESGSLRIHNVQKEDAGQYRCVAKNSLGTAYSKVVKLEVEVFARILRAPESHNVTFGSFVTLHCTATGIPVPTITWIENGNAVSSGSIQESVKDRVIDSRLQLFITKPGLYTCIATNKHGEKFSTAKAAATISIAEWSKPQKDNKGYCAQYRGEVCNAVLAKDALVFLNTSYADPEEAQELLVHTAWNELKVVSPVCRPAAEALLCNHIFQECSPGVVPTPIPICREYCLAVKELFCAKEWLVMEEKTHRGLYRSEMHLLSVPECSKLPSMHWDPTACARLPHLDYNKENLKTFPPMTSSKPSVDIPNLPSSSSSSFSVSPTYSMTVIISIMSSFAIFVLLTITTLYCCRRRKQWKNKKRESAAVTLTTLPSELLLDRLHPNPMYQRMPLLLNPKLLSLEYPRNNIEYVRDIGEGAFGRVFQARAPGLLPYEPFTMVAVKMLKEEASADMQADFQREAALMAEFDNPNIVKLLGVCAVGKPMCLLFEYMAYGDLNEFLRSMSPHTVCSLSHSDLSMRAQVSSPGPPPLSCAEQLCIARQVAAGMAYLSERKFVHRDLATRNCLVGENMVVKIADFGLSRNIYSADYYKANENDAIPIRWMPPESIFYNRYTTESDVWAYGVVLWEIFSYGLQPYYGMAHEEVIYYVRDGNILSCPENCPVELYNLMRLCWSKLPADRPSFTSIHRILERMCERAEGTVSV

[2] = Antiproliferative activity against human NCI-ADR-RES cells after 3 days by sulforhodamine B assay; format: functional; settings: 72 h; outline: as §1
[3] = target: Mitogen-activated protein kinase kinase kinase kinase 2 (Homo sapiens) (UniProt Q12851); assay: Inhibition of human GCK assessed as residual activity at 1 uM relative to control
[4] = target: Ephrin type-A receptor 3 (Homo sapiens) (UniProt P29320); assay: Inhibition of human EphA3 assessed as residual activity at 1 uM relative to control
MCF7 [5] = assay: Cell cycle arrest in human MCF7 cells assessed as accumulation at S phase at 0.25 uM after 24 hrs using propidium iodide staining by FACS analysis (reference value: 18.59%); format: functional
[6] = target: Casein kinase II (Homo sapiens) (UniProt P67870+P68400+P19784); assay: Inhibition of human CK2 assessed as residual activity at 1 uM relative to control; format: protein-complex assay
[7] = target: Receptor tyrosine-protein kinase erbB-2 (Homo sapiens) (UniProt P04626); assay: Inhibition of ERBB2 (unknown origin) assessed as residual activity at 10 uM relative to control
[8] = target: Fibroblast growth factor receptor 3 (Homo sapiens) (UniProt P22607); assay: Inhibition of human FGFR3 assessed as residual activity at 1 uM relative to control
[9] = target: Serine/threonine-protein kinase 4 (Homo sapiens) (UniProt Q13043); assay: Inhibition of human MST1 assessed as residual activity at 1 uM relative to control
[10] = target: Calcium/calmodulin-dependent protein kinase type 1D (Homo sapiens) (UniProt Q8IU85); assay: Inhibition of human CaMK1delta assessed as residual activity at 1 uM relative to control
NCI-H23 = assay: Antiproliferative activity against human NCI-H23 cells after 3 days by sulforhodamine B assay; format: functional; settings: NCI-H23, 72 h; outline: as §1
A498 = assay: Antiproliferative activity against human A498 cells after 3 days by sulforhodamine B assay; format: functional; settings: A498, 72 h; outline: as §1
[11] = target: Tyrosine-protein kinase ITK/TSK (Homo sapiens) (UniProt Q08881); assay: Inhibition of human Itk assessed as residual activity at 1 uM relative to control
[12] = target: Serine/threonine-protein kinase 10 (Homo sapiens) (UniProt O94804); assay: Inhibition of human LOK assessed as residual activity at 1 uM relative to control
A549 = assay: Antiproliferative activity against human A549 cells after 3 days by sulforhodamine B assay; format: functional; settings: A549, 72 h; outline: as §1
SK-MEL-2 = assay: Antiproliferative activity against human SK-MEL-2 cells after 3 days by sulforhodamine B assay; format: functional; settings: SK-MEL-2, 72 h; outline: as §1
[13] = target: T1, Muscle, skeletal receptor tyrosine-protein kinase (Homo sapiens); assay: Inhibition of MUSK (unknown origin) assessed as residual activity at 10 uM relative to control
SN12C = assay: Antiproliferative activity against human SN12C cells after 3 days by sulforhodamine B assay; format: functional; settings: 72 h
[14] = target: Tyrosine-protein kinase Fer (Homo sapiens) (UniProt P16591); assay: Inhibition of human Fer assessed as residual activity at 1 uM relative to control
MCF7 [15] = assay: Induction of late stage apoptosis in CK2-deficient human MCF7 cells at 0.25 to 4 uM after 24 hrs using propidium iodide/annexin V staining by FACS analysis; format: functional, cell-based
Outline: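 MCF7 cells were then treated for 24 h, stained with FITC-annexin V in HEPES pH 7.4 binding buffer with 1.8 mM CaCl2 (15 min, dark, room temperature), then with PI (10 min), and analysed by FACS.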

[16] = target: Tyrosine-protein kinase Fgr (Homo sapiens) (UniProt P09769); assay: Inhibition of human Fgr assessed as residual activity at 1 uM relative to control
[17] = target: High affinity nerve growth factor receptor (Homo sapiens) (UniProt P04629); assay: Inhibition of human TrkA assessed as residual activity at 1 uM relative to control
[18] = target: Death-associated protein kinase 1 (Homo sapiens) (UniProt P53355); assay: Inhibition of human DAPK1 assessed as residual activity at 1 uM relative to control
[19] = target: Tyrosine-protein kinase HCK (Homo sapiens) (UniProt P08631); assay: Inhibition of human Hck assessed as residual activity at 1 uM relative to control
Chain of Tyrosine-protein kinase HCK (Homo sapiens) (P08631 2-526 limits assumed): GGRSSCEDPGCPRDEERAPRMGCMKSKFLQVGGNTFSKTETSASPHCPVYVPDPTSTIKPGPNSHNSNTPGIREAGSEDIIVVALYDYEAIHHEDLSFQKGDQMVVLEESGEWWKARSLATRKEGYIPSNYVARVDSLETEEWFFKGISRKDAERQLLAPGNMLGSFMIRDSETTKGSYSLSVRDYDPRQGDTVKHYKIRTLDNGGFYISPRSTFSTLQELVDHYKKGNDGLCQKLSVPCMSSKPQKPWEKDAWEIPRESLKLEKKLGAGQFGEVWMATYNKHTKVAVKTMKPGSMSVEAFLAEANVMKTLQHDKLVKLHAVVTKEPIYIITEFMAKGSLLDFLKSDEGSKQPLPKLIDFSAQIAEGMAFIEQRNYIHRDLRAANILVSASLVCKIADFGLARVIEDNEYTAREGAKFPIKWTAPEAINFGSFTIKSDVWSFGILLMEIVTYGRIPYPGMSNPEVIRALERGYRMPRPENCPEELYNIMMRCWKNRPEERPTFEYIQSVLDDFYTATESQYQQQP

Chain of Tyrosine-protein kinase Fgr (Homo sapiens) (P09769 2-529 limits assumed): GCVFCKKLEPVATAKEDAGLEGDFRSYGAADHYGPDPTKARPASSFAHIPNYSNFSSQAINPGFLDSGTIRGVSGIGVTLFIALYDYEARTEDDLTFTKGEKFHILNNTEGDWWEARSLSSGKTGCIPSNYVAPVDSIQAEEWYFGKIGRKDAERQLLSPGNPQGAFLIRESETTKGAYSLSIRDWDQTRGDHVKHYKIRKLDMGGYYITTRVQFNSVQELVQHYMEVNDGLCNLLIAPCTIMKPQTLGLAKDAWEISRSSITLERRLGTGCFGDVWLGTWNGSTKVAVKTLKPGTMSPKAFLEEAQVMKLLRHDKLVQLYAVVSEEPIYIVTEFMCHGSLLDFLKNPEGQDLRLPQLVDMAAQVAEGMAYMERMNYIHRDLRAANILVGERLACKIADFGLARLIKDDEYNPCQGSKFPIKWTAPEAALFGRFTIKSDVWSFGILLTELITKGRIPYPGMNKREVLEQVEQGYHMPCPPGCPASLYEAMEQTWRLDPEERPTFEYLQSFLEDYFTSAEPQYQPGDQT
Chain of Serine/threonine-protein kinase 4 (Homo sapiens) (Q13043 whole entry): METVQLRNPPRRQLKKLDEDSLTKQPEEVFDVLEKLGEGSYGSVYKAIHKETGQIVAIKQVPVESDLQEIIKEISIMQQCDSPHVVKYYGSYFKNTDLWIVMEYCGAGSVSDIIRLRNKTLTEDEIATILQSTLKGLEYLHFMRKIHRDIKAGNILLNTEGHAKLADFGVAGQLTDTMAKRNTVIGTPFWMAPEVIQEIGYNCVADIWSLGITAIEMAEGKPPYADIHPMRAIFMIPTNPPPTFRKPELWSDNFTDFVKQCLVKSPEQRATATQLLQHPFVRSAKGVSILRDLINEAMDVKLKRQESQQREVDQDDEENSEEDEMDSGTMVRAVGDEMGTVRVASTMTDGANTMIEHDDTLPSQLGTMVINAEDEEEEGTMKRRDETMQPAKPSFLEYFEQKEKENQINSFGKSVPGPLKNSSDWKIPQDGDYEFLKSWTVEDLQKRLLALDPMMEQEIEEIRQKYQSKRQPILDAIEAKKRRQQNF
Chain of Fibroblast growth factor receptor 3 (Homo sapiens) (P22607 23-806 limits assumed): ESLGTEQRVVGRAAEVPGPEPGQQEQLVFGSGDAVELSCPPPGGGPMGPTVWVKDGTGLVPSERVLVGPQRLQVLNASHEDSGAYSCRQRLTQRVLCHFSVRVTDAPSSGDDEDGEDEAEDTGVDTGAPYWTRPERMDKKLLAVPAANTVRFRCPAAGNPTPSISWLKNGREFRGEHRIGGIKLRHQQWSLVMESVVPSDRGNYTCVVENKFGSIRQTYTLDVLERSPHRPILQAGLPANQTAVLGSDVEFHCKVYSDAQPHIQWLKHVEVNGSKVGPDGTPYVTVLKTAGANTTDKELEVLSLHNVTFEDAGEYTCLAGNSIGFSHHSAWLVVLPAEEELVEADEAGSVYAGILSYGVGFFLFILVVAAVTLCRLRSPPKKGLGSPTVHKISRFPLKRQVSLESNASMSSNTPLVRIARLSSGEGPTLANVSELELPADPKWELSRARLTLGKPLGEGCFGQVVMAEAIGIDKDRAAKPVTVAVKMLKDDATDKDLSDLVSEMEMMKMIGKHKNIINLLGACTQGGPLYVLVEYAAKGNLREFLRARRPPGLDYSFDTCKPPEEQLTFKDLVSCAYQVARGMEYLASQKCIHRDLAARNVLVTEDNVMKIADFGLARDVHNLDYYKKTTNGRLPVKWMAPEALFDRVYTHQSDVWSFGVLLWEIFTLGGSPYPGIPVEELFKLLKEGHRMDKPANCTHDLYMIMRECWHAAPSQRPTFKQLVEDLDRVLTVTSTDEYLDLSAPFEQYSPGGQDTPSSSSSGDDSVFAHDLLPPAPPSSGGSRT
Chain of Tyrosine-protein kinase ITK/TSK (Homo sapiens) (Q08881 whole entry): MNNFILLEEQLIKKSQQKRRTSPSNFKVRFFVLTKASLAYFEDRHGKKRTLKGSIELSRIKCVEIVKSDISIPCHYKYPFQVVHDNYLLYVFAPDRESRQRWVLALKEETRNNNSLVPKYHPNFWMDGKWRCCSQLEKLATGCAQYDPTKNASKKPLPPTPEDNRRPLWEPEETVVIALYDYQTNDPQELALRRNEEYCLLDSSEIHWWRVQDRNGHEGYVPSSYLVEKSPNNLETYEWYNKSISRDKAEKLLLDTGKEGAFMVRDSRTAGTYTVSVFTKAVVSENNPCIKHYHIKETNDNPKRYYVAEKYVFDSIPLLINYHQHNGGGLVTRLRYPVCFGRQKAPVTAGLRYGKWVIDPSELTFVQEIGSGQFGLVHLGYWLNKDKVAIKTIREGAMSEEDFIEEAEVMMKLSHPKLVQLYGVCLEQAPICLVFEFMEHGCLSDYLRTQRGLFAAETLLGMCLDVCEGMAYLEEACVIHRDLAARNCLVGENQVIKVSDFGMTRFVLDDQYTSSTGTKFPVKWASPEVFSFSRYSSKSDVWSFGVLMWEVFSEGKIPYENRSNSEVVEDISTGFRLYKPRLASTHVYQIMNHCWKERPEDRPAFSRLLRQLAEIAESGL
Chain of Ephrin type-A receptor 3 (Homo sapiens) (P29320 whole entry): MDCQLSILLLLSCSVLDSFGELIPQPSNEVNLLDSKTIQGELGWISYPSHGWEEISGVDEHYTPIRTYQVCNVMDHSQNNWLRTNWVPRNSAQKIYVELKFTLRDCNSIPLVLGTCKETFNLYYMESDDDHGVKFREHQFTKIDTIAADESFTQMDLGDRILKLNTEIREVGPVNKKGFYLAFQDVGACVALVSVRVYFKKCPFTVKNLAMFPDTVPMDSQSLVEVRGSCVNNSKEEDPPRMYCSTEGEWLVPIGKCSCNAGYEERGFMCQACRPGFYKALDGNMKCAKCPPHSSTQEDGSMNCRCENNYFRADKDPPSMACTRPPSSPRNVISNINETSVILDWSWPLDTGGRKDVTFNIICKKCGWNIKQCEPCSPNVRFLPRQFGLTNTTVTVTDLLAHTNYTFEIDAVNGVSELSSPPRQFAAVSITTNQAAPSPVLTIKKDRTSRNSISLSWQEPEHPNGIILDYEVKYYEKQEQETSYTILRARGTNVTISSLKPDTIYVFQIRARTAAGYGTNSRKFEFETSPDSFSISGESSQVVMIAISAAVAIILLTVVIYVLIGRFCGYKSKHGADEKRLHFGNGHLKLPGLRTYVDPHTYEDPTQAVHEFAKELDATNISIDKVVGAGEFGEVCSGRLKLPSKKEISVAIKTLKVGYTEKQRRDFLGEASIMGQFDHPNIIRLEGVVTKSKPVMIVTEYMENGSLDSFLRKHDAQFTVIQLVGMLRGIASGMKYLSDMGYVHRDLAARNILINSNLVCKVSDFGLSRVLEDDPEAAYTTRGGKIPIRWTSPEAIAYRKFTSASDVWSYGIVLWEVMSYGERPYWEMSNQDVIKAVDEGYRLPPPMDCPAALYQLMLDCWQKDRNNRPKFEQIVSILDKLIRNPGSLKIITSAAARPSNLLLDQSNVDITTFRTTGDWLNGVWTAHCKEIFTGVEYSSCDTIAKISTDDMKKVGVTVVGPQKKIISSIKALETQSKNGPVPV
Chain of Tyrosine-protein kinase Fer (Homo sapiens) (P16591 whole entry, looked up): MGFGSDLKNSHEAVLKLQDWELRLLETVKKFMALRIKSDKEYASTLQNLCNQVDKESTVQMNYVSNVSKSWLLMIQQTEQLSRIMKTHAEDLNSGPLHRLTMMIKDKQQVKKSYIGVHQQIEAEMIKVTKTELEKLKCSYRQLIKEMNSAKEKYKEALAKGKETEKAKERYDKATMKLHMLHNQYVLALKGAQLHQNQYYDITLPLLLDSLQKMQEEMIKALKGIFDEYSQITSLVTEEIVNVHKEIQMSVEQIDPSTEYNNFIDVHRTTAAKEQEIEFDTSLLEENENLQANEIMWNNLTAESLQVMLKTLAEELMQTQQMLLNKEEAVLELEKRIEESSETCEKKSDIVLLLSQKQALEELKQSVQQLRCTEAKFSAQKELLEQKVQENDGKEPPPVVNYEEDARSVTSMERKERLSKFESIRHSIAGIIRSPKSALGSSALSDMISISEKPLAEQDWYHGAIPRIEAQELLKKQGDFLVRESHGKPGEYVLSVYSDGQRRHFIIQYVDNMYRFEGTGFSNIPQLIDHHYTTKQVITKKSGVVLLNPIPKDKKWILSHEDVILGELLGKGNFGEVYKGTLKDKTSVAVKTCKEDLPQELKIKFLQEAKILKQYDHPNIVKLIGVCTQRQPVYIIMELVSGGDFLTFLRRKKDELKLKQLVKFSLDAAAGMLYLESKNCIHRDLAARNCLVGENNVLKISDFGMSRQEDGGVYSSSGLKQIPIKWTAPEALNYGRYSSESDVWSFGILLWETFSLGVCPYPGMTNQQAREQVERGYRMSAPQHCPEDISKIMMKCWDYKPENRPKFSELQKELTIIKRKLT

## O=C1Nc2ncccc2/C1=C1/Nc2ncccc2C1=O
MDA-MB-435
  GI50: 198 nM
HL-60
  GI50: 1850 nM
[1]
  Activity: 95%
[2]
  GI50: 1390 nM
[3]
  Activity: 102%
[4]
  Activity: 83%
MCF7 [5]
  Activity: 18.57%
[6]
  Activity: 49%
[7]
  Activity: 102%
[8]
  Activity: 126%
[9]
  Activity: 96%
[10]
  Activity: 70%
NCI-H23
  GI50: 376 nM
A498
  GI50: 1660 nM
[11]
  Activity: 106%
[12]
  Activity: 93%
A549
  GI50: 236 nM
SK-MEL-2
  GI50: 1710 nM
[13]
  Activity: 98%
SN12C
  GI50: 1410 nM
[14]
  Activity: 102%
MCF7 [15]
  Activity: inactive
[16]
  Activity: 114%
[17]
  Activity: 127%
[18]
  Activity: 94%
[19]
  Activity: 100%
